Active and inactive are the calls of the source. The rule behind the calls is not given here.

The target of experiment [1] is T1, Tyrosine-protein phosphatase non-receptor type 1 (Homo sapiens) (UniProt P18031).
T1 sequence (whole entry): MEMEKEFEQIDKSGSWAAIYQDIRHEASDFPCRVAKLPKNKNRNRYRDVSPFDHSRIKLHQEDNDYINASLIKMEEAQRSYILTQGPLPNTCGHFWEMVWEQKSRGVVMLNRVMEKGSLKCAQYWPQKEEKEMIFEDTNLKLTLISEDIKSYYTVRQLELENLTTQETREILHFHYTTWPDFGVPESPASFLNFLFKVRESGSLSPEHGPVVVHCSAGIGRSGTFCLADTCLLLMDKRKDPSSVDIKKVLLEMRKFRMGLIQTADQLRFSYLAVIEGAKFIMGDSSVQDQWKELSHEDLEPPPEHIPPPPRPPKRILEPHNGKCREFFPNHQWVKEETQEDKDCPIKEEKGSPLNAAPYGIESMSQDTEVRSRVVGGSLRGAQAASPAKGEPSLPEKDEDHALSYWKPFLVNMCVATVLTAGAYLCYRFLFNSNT
Put plainly: (§1) Inhibition of PTP1B at 100 uM. A digest of the protocol:
(§2)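 Compound at 100 µM preincubated 10 min with PTP-1B, then 10 mM pNPP in 50 mM HEPES pH 7.0 with 1 mM DTT and 2 mM EDTA for 30 min at 37 °C. Stopped with 0.1 N NaOH. p-Nitrophenolate read at 410 nm (ε 1.78×10^4 M⁻¹cm⁻¹) to give residual activity. Mean of three independent experiments.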

Experiment [2] addresses Tyrosine-protein phosphatase non-receptor type 1 (Homo sapiens) (UniProt P18031). The experiment is described as §1. The method, boiled down:
as §2
The source holds these as a separate data set.

For experiment [3], the target named is T2, Tyrosine-protein phosphatase non-receptor type 1 (Homo sapiens, UniProt P18031).
T2 sequence (P18031 whole entry): T1 sequence (whole entry)
Description: Inhibition of PTP1B. A digest of the protocol: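 No detergent present. Compounds at 10, 25, 50, 75 and 100 µM preincubated 10 min with PTP-1B, then 10 mM pNPP in 50 mM HEPES pH 7.0, 1 mM DTT, 2 mM EDTA, 30 min at 37 °C. NaOH stop. A410 converted to p-nitrophenolate (ε 1.78×10^4 M⁻¹cm⁻¹). IC50 and Ki derived.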

For experiment [4], the target named is T2, Tyrosine-protein phosphatase non-receptor type 1. Description: Inhibition of PTP1B in presence of 0.01% Triton X-100. A digest of the protocol: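 0.01% Triton X-100 included during the 10-min preincubation of compound (10–100 µM) with PTP-1B. Then 10 mM pNPP in 50 mM HEPES pH 7.0, 1 mM DTT, 2 mM EDTA, 30 min at 37 °C, NaOH stop. Read at 410 nm (ε 1.78×10^4 M⁻¹cm⁻¹). IC50 and Ki derived.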

With `O=C(/C=C(\O)c1ccccc1)c1ccc2occc2c1O`, in experiment [1], the inhibition came out at 40.5%.

SODIUM ORTHOVANAD yielded an inhibition in experiment [2] of 56%.

In experiment [1], `COc1c(C(=O)/C=C(\O)c2ccccc2Cl)ccc2occc12` returned an inhibition of 27%.

The molecule `COc1ccc(-c2cc(=O)c3ccc4occc4c3o2)cc1` yielded an inhibition in experiment [1] of 22%.

On to `CC(=O)c1cc2oc(-c3coc4cc(C(C)=O)c(O)cc34)cc2cc1O`, for which, in experiment [1], the inhibition was determined as 36.2%.

For `COc1ccc2cc(-c3coc4c(C(C)=O)c(OC)ccc34)oc2c1C(C)=O`, the inhibition in experiment [1] was found to be 54.6%.

For `O=c1cc(-c2ccc(CO)c(CO)c2)oc2cc3occc3cc12`, the inhibition in experiment [1] stood at 8.1%.

Regarding `O=c1cc(-c2ccccc2)oc2cc3occc3cc12`, in experiment [1], the inhibition was found to be 67.5%. In experiment [3], this molecule yielded an IC50 of 94 µM and a Ki of 57 µM. In addition, in experiment [4], the IC50 amounted to 61.3 µM and the Ki turned out to be 45 µM.

Consider `COc1ccc(/C(O)=C/C(=O)c2ccc3occc3c2OC)cc1`, for which, in experiment [1], the result was inactive.

`COc1ccc(-c2cc(=O)c3cc4ccoc4cc3o2)cc1` showed an inhibition in experiment [1] of 75.6%. Further, the IC50 was determined as 72.5 µM in experiment [3] and 68.8 µM in experiment [4]. Further, the results for the Ki in experiment [3] and in experiment [4] were 30 µM and 36 µM, respectively.

In turn, `CC(=O)c1cc2cc(-c3coc4cc(O)c(C(C)=O)cc34)oc2cc1O` gave an inhibition in experiment [1] of 74.9%. In addition, the IC50 in experiment [3] came out at 80 µM; in experiment [4], 91.3 µM. For the same molecule, the Ki in experiment [3] came to 37 µM; in experiment [4], 61 µM.

For the molecule `COc1cccc(/C(O)=C/C(=O)c2cc3ccoc3cc2O)c1`, the result in experiment [1] was inactive.

For `O=c1cc(-c2ccccc2)oc2c1ccc1occc12`, in experiment [1], the inhibition is 21%.

Consider `COc1ccc(/C(O)=C/C(=O)c2cc3ccoc3cc2O)cc1`, for which the inhibition in experiment [1] is 40.5%.

On to `COc1ccc(/C(O)=C/C(=O)c2ccc3occc3c2O)cc1`, for which the inhibition in experiment [1] came to 24.3%.

Take `COc1ccc(/C(O)=C/C(=O)c2cc3ccoc3cc2O)cc1OC`: the inhibition in experiment [1] came to 32.4%.

With `COC(=O)c1ccc2oc(-c3coc4ccc(C(=O)OC)c(O)c34)cc2c1O`, in experiment [1], the inhibition is 55.5%.

In turn, `CC(=O)c1ccc2occc2c1O` displayed an inhibition in experiment [1] of 21.6%.

On to `COc1cc2occc2cc1C(=O)/C=C(\O)c1ccccc1`, for which the inhibition in experiment [1] worked out at 41.5%.

In the case of `CC(=O)c1cc2ccoc2cc1O`, in experiment [1], the inhibition was 19%.

With `CC(=O)c1c(O)ccc2cc(-c3coc4c(C(C)=O)c(O)ccc34)oc12`, the inhibition in experiment [1] stood at 72%. Moreover, in experiment [3], the IC50 amounted to 75 µM and the Ki was 64 µM. Further, in experiment [4], the IC50 was 56.3 µM and the Ki came to 54 µM.

As to `COc1cccc(-c2cc(=O)c3cc4ccoc4cc3o2)c1`, in experiment [1], the outcome was inactive.

With `O=C(/C=C(\O)c1ccc(CO)c(CO)c1)c1cc2ccoc2cc1O`, the inhibition in experiment [1] is 56.7%.

For `COc1c(C(=O)/C=C(\O)c2ccc(CO)c(CO)c2)ccc2occc12`, the inhibition in experiment [1] came to 42.8%.

`COc1ccc(-c2cc(=O)c3cc4ccoc4cc3o2)cc1OC` displayed an inhibition in experiment [1] of 24.3%.

For the molecule `CC(=O)c1ccc2oc(-c3coc4ccc(C(C)=O)c(O)c34)cc2c1O`, in experiment [1], the inhibition amounted to 67.4%. For the same molecule, in experiment [3], half-maximal inhibition (IC50) was put at 87 µM and the affinity corresponds to a Ki of 35 µM. In addition, in experiment [4], the IC50 was found to be 58.8 µM and the Ki was 27.5 µM.

On to `O=C(/C=C(\O)c1ccccc1)c1cc2ccoc2cc1O`, for which the inhibition in experiment [1] worked out at 24.3%.

One may read the inhibition as the share of the control response that was lost under treatment. The low end stands for a weak effect, the high end for a strong effect. Broadly, the IC50 is the concentration that gives 50% inhibition. By Ki is commonly meant the dissociation constant of the complex between target and ligand, obtained from inhibition or displacement.

Source of the values: ChEMBL document CHEMBL1144560, “Synthesis of benzofuran scaffold-based potential PTP-1B inhibitors” (Bioorg Med Chem, 2007).
